Assay type in all cases: cell-based
The target in data set [1] is T1, Oxysterols receptor LXR-alpha (Homo sapiens, UniProt Q13133).
T1 sequence (Q13133 whole entry): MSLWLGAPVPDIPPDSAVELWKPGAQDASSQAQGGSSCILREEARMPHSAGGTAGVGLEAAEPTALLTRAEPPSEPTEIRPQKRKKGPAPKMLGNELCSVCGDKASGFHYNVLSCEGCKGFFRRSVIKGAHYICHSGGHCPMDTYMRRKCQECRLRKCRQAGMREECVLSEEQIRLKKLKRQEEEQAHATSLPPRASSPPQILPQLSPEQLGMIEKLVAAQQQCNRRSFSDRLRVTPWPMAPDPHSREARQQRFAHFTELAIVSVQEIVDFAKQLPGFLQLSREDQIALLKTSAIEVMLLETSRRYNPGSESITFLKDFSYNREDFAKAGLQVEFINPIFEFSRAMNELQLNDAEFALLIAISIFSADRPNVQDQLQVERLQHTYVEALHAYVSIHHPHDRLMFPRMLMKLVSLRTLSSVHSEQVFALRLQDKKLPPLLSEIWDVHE
Nature of the data set: Inverse agonist activity at human LXRalpha transfected in human HEK293T cells co-transfected with pSG5 and pGL3/(DR-4)-c-fos-FF-luc/pCMV/Renilla-luc assessed as receptor transactivation incubated for 20 hrs by dual luciferase reporter gene assay. (In general: In a reporter assay the amount or activity of a reporter protein is the signal.)

For data set [2], the target named is T2, Oxysterols receptor LXR-beta (Homo sapiens) (UniProt P55055).
T2 sequence (whole entry): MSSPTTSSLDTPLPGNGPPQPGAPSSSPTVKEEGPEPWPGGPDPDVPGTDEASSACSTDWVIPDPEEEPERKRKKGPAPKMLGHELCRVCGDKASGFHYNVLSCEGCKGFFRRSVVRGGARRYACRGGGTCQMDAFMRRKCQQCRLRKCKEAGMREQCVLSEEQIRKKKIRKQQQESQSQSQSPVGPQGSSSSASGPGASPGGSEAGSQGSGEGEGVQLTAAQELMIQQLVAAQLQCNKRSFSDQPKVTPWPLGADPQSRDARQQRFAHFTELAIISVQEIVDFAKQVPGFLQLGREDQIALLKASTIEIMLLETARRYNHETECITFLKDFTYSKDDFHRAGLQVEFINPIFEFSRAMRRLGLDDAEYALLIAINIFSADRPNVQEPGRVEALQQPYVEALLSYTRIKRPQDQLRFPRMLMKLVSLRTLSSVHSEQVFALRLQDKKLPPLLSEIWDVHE
Nature of the data set: (§1) Inverse agonist activity at human LXRbeta transfected in human HEK293T cells co-transfected with pSG5 and pGL3/(DR-4)-c-fos-FF-luc/pCMV/Renilla-luc assessed as receptor transactivation incubated for 20 hrs by dual luciferase reporter gene assay.

The target of data set [3] is T3, Oxysterols receptor LXR-alpha (Homo sapiens) (UniProt Q13133).
T3 sequence (whole entry): T1 sequence (Q13133 whole entry)
Nature of the data set: Agonist activity at human LXRalpha transfected in human HEK293T cells co-transfected with pSG5 and pGL3/(DR-4)-c-fos-FF-luc/pCMV/Renilla-luc assessed as receptor transactivation at 10 uM incubated for 20 hrs by dual luciferase reporter gene assay. The settings on record: filed as agonist. The method in brief:
(§2)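 HEK293T cells seeded at 2 × 10^4 per well for 24 h, then transfected with pGL3/(DR-4)-c-fos-FF-luc, pCMV/Renilla-luc, pSG5/hRXRa and pSG5/hLXRa or pSG5/hLXRb. Compound added 5 h post-transfection and left 20 h. Firefly and Renilla luciferase read by dual-luciferase assay. Means ± SD from three independent experiments.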

For data set [4], the target named is T2, Oxysterols receptor LXR-beta (Homo sapiens). Nature of the data set: Agonist activity at human LXRbeta transfected in human HEK293T cells co-transfected with pSG5 and pGL3/(DR-4)-c-fos-FF-luc/pCMV/Renilla-luc assessed as receptor transactivation at 10 uM incubated for 20 hrs by dual luciferase reporter gene assay. The settings on record: filed as agonist. The method in brief:
as §2

The test system of a further data set is HEK-293T. Put plainly: Cytotoxicity against human HEK293T cells assessed as reduction in cell viability upto 10 uM incubated for 48 hrs by MTT assay. The method in brief:
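Cells kept in DMEM with 10% FBS and 1% penicillin/streptomycin at 37 °C, 5% CO2. HEK293T seeded at 5 × 10^3 per well for 24 h, then exposed to compound for 48 h. Viability read by MTT. Means ± SD of three independent experiments.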
(In general: Tetrazolium dyes change colour on reduction, which living cells bring about.)

The test system of another data set is HepG2. Nature of the data set: Cytotoxicity against human HepG2 cells assessed as reduction in cell viability at 10 uM incubated for 48 hrs by MTT assay. The settings on record: hepg2, 48 h. Put shortly: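 HepG2 grown in DMEM with 10% FBS at 37 °C, 5% CO2. Seeded at 1 × 10^5 per well for 24 h, treated 48 h, viability by MTT assay. Means ± SD from three independent experiments.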

For another data set, the system named is 3T3-L1. Nature of the data set: Cytotoxicity against mouse 3T3-L1 cells assessed as reduction in cell viability at 10 uM incubated for 48 hrs by MTT assay. The settings on record: 3t3-l1, 48 h. Put shortly:
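Mouse 3T3-L1 cells in DMEM with 10% FBS, 1% penicillin/streptomycin, at 37 °C, 5% CO2. Plated at 2 × 10^3 per well for 24 h, then compound for 48 h. MTT read-out of viability. Means ± SD, three independent experiments.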

The target in data set [5] is T4, Oxysterols receptor LXR-beta (Homo sapiens, UniProt P55055).
T4 sequence (P55055 whole entry): T2 sequence (whole entry)
The description is as §1.

The source made the active and inactive calls. The calls are words filed in the database; no cut-off is given here.

Usually IC50 stands for the concentration at which inhibition is half-maximal.

Take `CC(C)[C@@H]1N(C(=O)OC(C)(C)C)CC[C@@]12C(=O)N(c1cccc(-c3ccc(C(=O)O)c(S(C)(=O)=O)c3)c1)c1ccccc12`: the IC50 result in data set [1] is reported as “Not Active”.

As for `COC(=O)c1ccc(N2C(=O)[C@@]3(CCN(C(=O)OC(C)(C)C)[C@H]3C(C)C)c3ccccc32)cc1S(C)(=O)=O`, the result in data set [2] was inactive. For the same compound, the result in data set [3] and in data set [4] was Active.

On to `COC(=O)c1ccc(N2C(=O)[C@@]3(CCN(C(=O)OC(C)(C)C)[C@H]3C(C)C)c3ccccc32)cc1`, for which the outcome in data set [2] was inactive.

As for `CC(C)[C@@H]1N(C(=O)OC(C)(C)C)CC[C@@]12C(=O)N(c1cccc(-c3ccc(CO)cc3)c1)c1ccccc12`, in data set [1], the concentration for half-maximal inhibition (IC50) result is listed as “Not Active”.

As to `CC(C)[C@H]1N(C(=O)OC(C)(C)C)CC[C@]12C(=O)N(c1cccc(-c3ccc(CO)c(S(C)(=O)=O)c3)c1)c1ccccc12`, the Activity entry in the data set with HEK-293T, with HepG2 and with 3T3-L1 was “Non-Toxic” throughout.

In the case of `CC(C)[C@@H]1N(C(=O)OC(C)(C)C)CC[C@@]12C(=O)N(c1ccc(CO)cc1)c1ccccc12`, in data set [2], the result was inactive.

Regarding `CC(C)[C@@H]1N(C(=O)CC(C)(C)C)CC[C@@]12C(=O)N(c1cccc(-c3ccc(C(=O)N(C)C)c(Cl)c3)c1)c1ccccc12`, the outcome in data set [2] was inactive. Further, the result in data set [3] and in data set [4] was Active.

As to `CC(C)[C@@H]1N(C(=O)OC(C)(C)C)CC[C@@]12C(=O)N(c1ccc(CO)c(S(C)(=O)=O)c1)c1ccccc12`, the result in data set [2] was inactive. In addition, the result in data set [3] and in data set [4] was Active.

As to `CC(C)[C@@H]1N(C(=O)C(C)(C)C)CC[C@@]12C(=O)N(c1cccc(-c3ccc(C(=O)N(C)C)c(Cl)c3)c1)c1ccccc12`, the result in data set [2] was inactive. Besides, the outcome in data set [3] and in data set [4] was Active.

Turning to `CC(C)[C@@H]1N(C(=O)OC(C)(C)C)CC[C@@]12C(=O)N(CCCC(=O)O)c1ccccc12`, the outcome in data set [2] was inactive.

Regarding `CC(C)[C@@H]1N(C(=O)OC(C)(C)C)CC[C@@]12C(=O)N(c1cccc(-c3ccc(C(=O)N(C)C)c(Cl)c3)c1)c1ccccc12`, the outcome in data set [2] was inactive. Also, the outcome in data set [3] and in data set [4] was Active.

As to `CC(C)[C@@H]1N(C(=O)OC(C)(C)C)CC[C@@]12C(=O)N(c1cccc(-c3ccc4ccn(C)c4c3)c1)c1ccccc12`, the figures for the half-maximal inhibitory concentration (IC50) entry in data set [1] and in data set [5] were “Not Active” and more than 20 µM, respectively.

Take `CC(C)[C@@H]1N(C(=O)OC(C)(C)C)CC[C@@]12C(=O)N(CCCC#N)c1ccccc12`: in data set [2], the result was inactive.

As for `CC(C)[C@@H]1N(C(=O)OC(C)(C)C)CC[C@@]12C(=O)N(c1cccc(-c3ccc(CO)c(Cl)c3)c1)c1ccccc12`, in data set [1], the IC50 result is on record as “Not Active”.

As for `CC(C)[C@@H]1N(C(=O)OC(C)(C)C)CC[C@@]12C(=O)N(CCCCl)c1ccccc12`, in data set [2], the result was inactive.

These data come from ChEMBL document CHEMBL4765456, “Discovery of novel liver X receptor inverse agonists as lipogenesis inhibitors” (Eur J Med Chem, 2020).
